One may read the EC50 as the concentration that produces a half-maximal response. A word on the inhibition: it is how much of the control response was suppressed.

The source of these data is ChEMBL document CHEMBL3600342, “Fragment-Based Drug Discovery Targeting Inhibitor of Apoptosis Proteins: Discovery of a Non-Alanine Lead Series with Dual Activity Against cIAP1 and XIAP” (J Med Chem, 2015).

Data set [1] has as its system Mus musculus. Briefly: Reduction of cIAP1 level in human MDA-MB-231 cells xenografted in Balb/c SCID mouse at 100 mg/kg, ip measured after 1 to 6 hrs by Western blot analysis relative to vehicle-treated control. It counts as functional, organism-based. In a few lines: (§1)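 Male Balb/c scid mice bearing MDA-MB-231 tumors received a single 100 mg/kg i.p. dose in 10% DMSO/90% saline (freebase equivalent). Tumors were harvested at 1, 6 and 24 h and snap frozen. Lysates were ground under liquid nitrogen in Triton lysis buffer with NaF/Na3VO4, and equal protein was run on SDS-PAGE. Blots were probed for cIAP1, XIAP, cleaved PARP and cleaved caspase-3, with infrared detection; comparison against vehicle-dosed tumors.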
(In xenograft studies the graft and the host belong to different species.)

In data set [2] the test system is Mus musculus. Kind of data set: Toxicity in Balb/c SCID mouse xenografted with human MDA-MB-231 cells assessed as effect on body weight at 100 mg/kg, ip bid measured everyday during compound dosing. The settings on record: in vivo.
The test system of data set [3] is Mus musculus. Briefly: Reduction of cIAP1 level in human MDA-MB-231 cells xenografted in Balb/c SCID mouse at 100 mg/kg, ip measured after 24 hrs by Western blot analysis. In kind it is functional, organism-based. Summed up:
as §1

Data set [4] relates to EVSA-T. Briefly: cells. As to conditions: Homo sapiens, 72 h.
Data set [5] relates to Mus musculus. Briefly: Reduction of XIAP level in human MDA-MB-231 cells xenografted in Balb/c SCID mouse at 100 mg/kg, ip measured after 1 to 24 hrs by Western blot analysis. It counts as functional, organism-based. Summed up:
as §1

The subject of data set [6] is MDA-MB-231. Briefly: Antitumor activity against human MDA-MB-231 cells xenografted in Balb/c SCID mouse assessed as tumor growth inhibition at 100 mg/kg, ip bid measured every 3 days.
Data set [7] concerns HCT-116. Briefly: cells. As to conditions: Homo sapiens, HCT-116, 72 h.
Data set [8] deals with MDA-MB-231. Briefly: cells. As to conditions: Homo sapiens, MDA-MB-231, 72 h.
Data set [9] relates to Mus musculus. Kind of data set: Increase in cleaved caspase-3 level in human MDA-MB-231 cells xenografted in Balb/c SCID mouse at 100 mg/kg, ip measured after 1 to 24 hrs by Western blot analysis. In kind it is functional, organism-based. In a few lines:
as §1

For data set [10], the system named is Mus musculus. Kind of data set: Increase in cleaved PARP level in human MDA-MB-231 cells xenografted in Balb/c SCID mouse at 100 mg/kg, ip measured after 1 to 24 hrs by Western blot analysis. In kind it is functional, organism-based. In a few lines: as §1
For data set [11], the system named is Mus musculus. Briefly: Reduction of cIAP1 level in human MDA-MB-231 cells xenografted in Balb/c SCID mouse at 100 mg/kg, ip measured after 1 hr by MSD plate-based method relative to vehicle-treated control. It counts as functional, organism-based.
Data set [12] concerns the target T1, E3 ubiquitin-protein ligase XIAP (Homo sapiens, UniProt P98170). Kind of data set: Antagonist activity at XIAP-BIR3 domain (unknown origin) assessed as inhibition of interaction with SMAC at 5 mM by fluorescence polarization assay relative to control. Summed up: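 Competitive FP binding of a SMAC-derived fluorescent tracer, AbuRPFK(5&6FAM)-amide (5 nM), to XIAP-BIR3 (20 nM). Compound was tested at 5 mM and equilibrated at room temperature. Polarization was read at ex 485/em 538 nm and reported as percent inhibition, mean of at least two runs.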
On the technique in general: Fluorescence polarisation rises when a labelled molecule tumbles more slowly, as on binding a larger partner.

For data set [13], the target named is Baculoviral IAP repeat-containing protein 2 (Homo sapiens) (UniProt Q13490). Kind of data set: Antagonist activity at cIAP1-BIR3 domain (unknown origin) assessed as inhibition of interaction with SMAC at 5 mM by fluorescence polarization assay relative to control. In a few lines: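 Competitive FP assay: cIAP1-BIR3 (4 nM) with a 2 nM SMAC-derived FAM peptide tracer, AbuRPFK(5&6FAM)-amide. Compound was tested at 5 mM. Polarization was read at ex 485/em 538 nm and expressed as percent inhibition, mean of at least two runs.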
Baculoviral IAP repeat-containing protein 2 (Homo sapiens), sequence (Q13490 whole entry, the tested form may be a part): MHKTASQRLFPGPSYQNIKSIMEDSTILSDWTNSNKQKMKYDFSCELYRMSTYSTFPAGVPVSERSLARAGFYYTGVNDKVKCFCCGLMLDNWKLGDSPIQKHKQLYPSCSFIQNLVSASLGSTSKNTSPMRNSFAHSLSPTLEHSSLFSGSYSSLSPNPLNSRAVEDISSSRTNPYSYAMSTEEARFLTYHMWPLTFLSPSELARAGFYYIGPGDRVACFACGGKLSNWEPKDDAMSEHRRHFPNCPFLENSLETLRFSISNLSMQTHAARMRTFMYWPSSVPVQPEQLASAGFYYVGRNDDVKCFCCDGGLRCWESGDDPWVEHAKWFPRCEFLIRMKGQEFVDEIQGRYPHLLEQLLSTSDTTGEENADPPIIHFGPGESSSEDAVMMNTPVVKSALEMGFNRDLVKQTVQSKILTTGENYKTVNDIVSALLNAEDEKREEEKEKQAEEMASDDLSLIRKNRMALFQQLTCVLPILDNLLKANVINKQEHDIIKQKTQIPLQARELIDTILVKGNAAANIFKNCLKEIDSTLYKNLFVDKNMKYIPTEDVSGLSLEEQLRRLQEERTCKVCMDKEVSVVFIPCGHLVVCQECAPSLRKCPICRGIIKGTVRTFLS

The target in data set [14] is T1, E3 ubiquitin-protein ligase XIAP. Kind of data set: Antagonist activity at XIAP-BIR3 domain (unknown origin) assessed as inhibition of interaction with SMAC at 1000 uM by fluorescence polarization assay relative to control.
Data set [15] has the same target. Kind of data set: Antagonist activity at XIAP-BIR3 domain (unknown origin) assessed as inhibition of interaction with SMAC at 1 mM by fluorescence polarization assay relative to control.
Data set [16] has the same target. The settings on record: 0.05 uM.
The target is the same in data set [17]. Briefly: Antagonist activity at full-length FLAG-tagged XIAP (unknown origin) transfected in HEK293 cells assessed as inhibition of interaction with caspase 9 after 2 hrs by immunoprecipitation assay. In kind it is cell-based.
In data set [18] the test system is MDA-MB-231. Briefly: Antitumor activity against human MDA-MB-231 cells xenografted in Balb/c SCID mouse assessed as tumor growth inhibition at 100 mg/kg, po qd measured every 3 days. In kind it is functional, organism-based. Summed up: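 Balb/c scid mice were inoculated s.c. with 5 x 10^6 MDA-MB-231 cells and dosing began when group (n=8) mean tumor volume reached 100 mm³. Arms: 100 mg/kg i.p. b.i.d., 100 mg/kg p.o. q.d., or vehicle. Tumor volume (length x width x width x 0.5) measured every 3 days; body weight recorded daily.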

In data set [19] the target is Baculoviral IAP repeat-containing protein 2 (Homo sapiens) (UniProt Q13490). Kind of data set: Antagonist activity at cIAP1-BIR3 domain (unknown origin) assessed as inhibition of interaction with SMAC at 0.01 uM by fluorescence polarization assay relative to control.
The target in data set [20] is T1, E3 ubiquitin-protein ligase XIAP. Kind of data set: Antagonist activity at XIAP-BIR3 domain (unknown origin) assessed as inhibition of interaction with SMAC at 495 uM by fluorescence polarization assay relative to control.
Data set [21] shares this target. Briefly: Antagonist activity at XIAP-BIR3 domain (unknown origin) assessed as inhibition of interaction with SMAC at 155 uM by fluorescence polarization assay relative to control.

Each structure is given as a SMILES string. The source made the active and inactive calls. No cut-off for these calls is given here.

T1 sequence (P98170 whole entry, the tested form may be a part): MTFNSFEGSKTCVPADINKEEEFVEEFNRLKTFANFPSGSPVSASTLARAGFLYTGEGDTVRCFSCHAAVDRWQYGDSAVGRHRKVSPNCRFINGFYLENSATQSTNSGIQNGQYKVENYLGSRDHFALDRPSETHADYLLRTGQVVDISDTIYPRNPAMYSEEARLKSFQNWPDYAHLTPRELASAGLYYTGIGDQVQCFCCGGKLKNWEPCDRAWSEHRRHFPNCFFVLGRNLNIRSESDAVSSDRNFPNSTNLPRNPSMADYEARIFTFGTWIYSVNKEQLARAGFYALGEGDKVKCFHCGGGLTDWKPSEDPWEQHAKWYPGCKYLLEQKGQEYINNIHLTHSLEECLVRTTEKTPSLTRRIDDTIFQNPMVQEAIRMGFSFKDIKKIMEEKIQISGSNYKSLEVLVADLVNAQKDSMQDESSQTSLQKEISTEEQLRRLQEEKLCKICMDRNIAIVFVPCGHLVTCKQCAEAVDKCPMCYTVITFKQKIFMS

Consider `COC[C@H]1CN[C@H](C)CN1CC(=O)N1CC(C)(C)c2cnc(Cc3ccccc3)cc21`, for which the outcome in data set [1], in data set [9], in data set [10] and in [11] was Active. For the same molecule, the Activity result in data set [2] is listed as “Non-toxic”. The result in [3] and in [5] was inactive. Further, the EC50 in data set [4] is 100 nM; in data set [7], more than 10 µM; in [8], 590 nM. In data set [6], the TGI result is “Active”.
On to `O=C(CN1CCNCC1)N1CCCCC1`, for which the inhibition in data set [12] is 38%; in data set [13], 16%.
As for `C[C@@H]1CN(CC(=O)N2CCc3ccc(N)cc32)CCN1`, the inhibition in data set [14] and in data set [15] was 56% in each case.
For `Brc1cnn(C2CCNCC2)c1`, the inhibition in data set [12] stood at 33%; in [13] it was 55%.
In the case of `CN[C@@H](C)C(=O)N[C@H]1CN(C(=O)CC(C)C)CC[C@H]2CC[C@@H](C(=O)NC(c3ccccc3)c3ccccc3)N2C1=O` [XEVINAPANT], the values for the inhibition in data set [16] and in data set [19] were 70% and 98%, respectively. Besides, the EC50 in [4] was 2.1 nM; in data set [17], 34 nM; in [7] it was more than 10 µM; in data set [8], 19 nM. The TGI entry in data set [18] was “Active”.
In the case of `C[C@@H]1CN(CC(=O)N2CCc3ccccc32)CCN1`, the inhibition in [20] turned out to be 52%.
As to `COc1ccc2c(c1)N(C(=O)CN1CCN[C@H](C)C1)CC2`, the inhibition in data set [21] is 49%.
